Source: PubChem BioAssay
A3G deaminase – APOBEC3G DNA deaminase inhibitors, primary screen, biochemical, fluorescence, single-stranded DNA substrate, uHTS; DNA dC->dU-editing enzyme APOBEC-3G (Homo sapiens), Q9HC16; recombinant A3G, ssDNA deamination FAM/TAMRA fluorescence; inhibition, % at 20 µM; hit rate 0.28% among 330,000; AID 493012, 2011;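 active means inhibition of at least 40% at 20 µM, with no more than 30% in the related APOBEC3A deaminase screen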
PolyA inhibitor – polyadenylation inhibitors in yeast reporter cells, primary screen, luminescence, S. cerevisiae. S. cerevisiae SKY197-pL101 polyadenylation reporter, beta-gal luminescence; efflux-impaired pdr1/pdr3 knockout yeast; score 100 = 6 SD above DMSO. activity score, % at 12 µM. hit rate 0.02% among 300,000. AID 1875, 2009;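 active means lowest replicate activity score at least 50, where 100 means six control SD above control mean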;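 further: yeast exposed to compound for 9 h at 30 °C; higher score means more reporter readthrough which indicates perturbed polyadenylation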
APOBEC3A inh – APOBEC3A ssDNA deaminase inhibitors, primary screen, selectivity assay for APOBEC3G inhibitor project, biochemical, FAM/TAMRA oligo cleavage fluorescence | DNA dC->dU-editing enzyme APOBEC-3A (Homo sapiens), P31941 | recombinant A3A, FAM/TAMRA ssDNA deamination fluorescence | inhibition, % at 20 µM | hit rate 0.41% among 330,000;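 active means at least 40% inhibition at 20 µM here, with at most 30% in a related deaminase screen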
Target sequence (P31941 whole entry, looked up): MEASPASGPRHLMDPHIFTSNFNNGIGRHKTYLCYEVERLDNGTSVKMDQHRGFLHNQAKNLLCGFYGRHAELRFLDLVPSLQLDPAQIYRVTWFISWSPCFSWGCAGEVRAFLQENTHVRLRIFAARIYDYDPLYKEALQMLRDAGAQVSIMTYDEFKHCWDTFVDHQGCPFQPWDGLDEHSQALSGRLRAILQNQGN
Arr AP2 block – inhibitors of beta-arrestin/AP2 binding, primary screen, biochemical, GPCR trafficking, flow cytometry; FITC-arrestin peptide / GST-AP2 beads; AP2 beta2 appendage carries R879A mutation; inhibition, % at 10 µM; hit rate 0.31% among 340,000;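 active means inhibition above a set limit, near 3 SD of compounds lacking own fluorescence, cut at about 54% in these data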
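Test system: GST-tagged AP2 beta2-adaptin appendage (R879A) on 4 µm glutathione beads; also added: fluorescein-tagged arrestin peptide at 50 nM final; timing: 12 min plus 1 h, RT; signal: flow cytometry, FL1 (488/535 nm); read-out: percent drop in bead-associated FITC signal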
UCH37 inh – inhibitors of human UCH37 deubiquitinase, primary screen, biochemical, Ub-AMC cleavage, fluorescence; purified proteasome/UCH37; inhibition, % (test concentration not listed); hit rate 0.33% among 330,000;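 active means mean inhibition over replicate wells above about 20%, limit read from the data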
Target sequence (Q9Y5K5 whole entry, looked up): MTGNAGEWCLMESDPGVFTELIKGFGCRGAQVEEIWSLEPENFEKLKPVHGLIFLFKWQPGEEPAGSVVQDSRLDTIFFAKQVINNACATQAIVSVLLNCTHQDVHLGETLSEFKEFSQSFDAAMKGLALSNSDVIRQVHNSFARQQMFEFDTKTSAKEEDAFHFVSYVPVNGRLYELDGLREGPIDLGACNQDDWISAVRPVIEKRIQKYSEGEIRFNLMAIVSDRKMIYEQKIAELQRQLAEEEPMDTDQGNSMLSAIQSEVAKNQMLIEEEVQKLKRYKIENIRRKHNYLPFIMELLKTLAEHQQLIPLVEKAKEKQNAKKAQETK
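assay system = human UCH37 enzyme supplied as purified proteasome complex | amount = proteasome at 0.15 nM in the dispensed enzyme solution | schedule = 30 min compound-proteasome preincubation then 25 min substrate reaction, room temperature | measured by = fluorescence, ex 355 nm, em 460 nm | benchmarks = no-proteasome wells (full inhibition) and compound-free wells (no inhibition)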
AHR act – AHR activators, primary screen, cell-based, luminescence, luciferase reporter, human; Aryl hydrocarbon receptor (Homo sapiens), P35869; AHR-responsive luciferase reporter cells; activation, % at 5 µM; hit rate 2.5% among 320,000; in the data active means activation above about 47%
Arr-AP2 CP1 – inhibitors of arrestin peptide binding to AP2, confirmation, biochemical, cherry pick 1, flow cytometry beads | inhibition, % at 10 µM | AID 504908, 2011 | hit rate 2% among 1,300 | GST-AP2 beads, FITC arrestin peptide binding; GST-fused beta2-adaptin appendage, R879A mutant | shares compounds with Arr AP2 block;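 active means inhibition above a set limit, roughly 3 SD of non-fluorescent compound noise, cut at about 38% in these data; inactive means inhibition at or below that limit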;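 further: loss of bead fluorescence from 50 nM FITC arrestin peptide bound to appendage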
GST GSH counter – GST-fluorescein capture on glutathione beads, confirmation, artefact control for arrestin-AP2 inhibitor project, biochemical, cherry pick 1, flow cytometry; shares compounds with Arr AP2 block; GST-fluorescein binding to GSH beads, fluorescence, counter-screen; inhibition, % at 10 µM; hit rate 2% among 1,300; AID 588338, 2011;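 active means inhibition above 50%, about 3 SD of the inhibition seen with non-fluorescent compounds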;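 further: fluorescein maleimide labelled GST captured on 4 micron glutathione beads; higher means more loss of bead fluorescence from quenching or blocked binding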
Numbers stand for hits; n = inactive; u = inconclusive; x = not tested or not shown. In the library only some 3.4% were active in any assay of this set; here they are far more common.

SMILES	A3G deaminase	PolyA inhibitor	APOBEC3A inh	Arr AP2 block	UCH37 inh	AHR act	Arr-AP2 CP1	GST GSH counter
Cc1ccc(C=Nn2c(C)nc3ccccc3c2=O)o1	x	x	x	x	n	x	x	x
CCCNc1nc(NCC)nc(OC)n1	n	n	n	64	n	n	n	n
O=C(O)COc1ccccc1C=NNC(=O)c1cc(-c2ccccc2)nc2ccccc12	x	x	x	x	n	x	x	x
O=C(NN1CCOCC1)c1cccc(Cl)c1	n	n	n	71	n	n	n	n
O=C(Nc1nnc(C2=COCCO2)o1)C1CCCCC1	n	n	n	59.4	n	n	n	n
Cc1ccc(S(=O)(=O)Nc2ccc(Nc3ccccc3)cc2)cc1	n	n	n	n	n	n	x	x
COc1ccc(-n2c(SCC(=O)O)nc3sc4c(c3c2=O)CCCC4)cc1	n	n	n	58.7	n	n	n	n
O=C(CNC(=S)NC(=O)c1ccccc1Br)c1ccccc1	n	n	n	102.3	n	n	n	n
Oc1ccc(/C=N/Nc2nc(N3CCCC3)nc(N3CCCC3)n2)cc1O	n	n	n	58	x	n	n	n
O=c1[nH]c2cc(NCCO)c([N+](=O)[O-])cc2[nH]1	n	n	n	70	n	n	n	n
Cn1ccc(C(=O)OCC(=O)c2ccccc2)n1	n	n	n	n	n	n	x	x
COc1ccc2nc(C)cc(SCC(=O)NN=Cc3ccco3)c2c1	x	x	x	x	n	x	x	x
NNC(=O)c1cc(O)c(O)c(O)c1	n	n	n	n	n	n	n	n
Cc1ccc(N2C(=O)NC(NC(=O)C(C)(C)C)(C(F)(F)F)C2=O)cc1C (stereo unspecified)	n	n	n	55.8	n	n	n	n
O=C(NN=Cc1ccc([N+](=O)[O-])cc1)c1cccnc1	x	x	x	x	n	x	x	x
Cc1cc(Cl)nc(-c2ccccc2)n1	n	n	n	n	n	n	x	x
CCOC(=O)C1=C(COC(=O)Cc2ccc(Br)cc2)NC(=O)NC1C (stereo unspecified)	n	n	n	n	n	n	n	n
O=c1[nH]c(CO)nc2c1oc1ccccc12	n	n	n	72.5	n	n	n	n
CCn1cc(C(=O)Nc2ccc(C)c([N+](=O)[O-])c2)cn1	n	n	n	57	n	n	n	n
CN(C)c1ccc(S(=O)(=O)N2CCCCC2)cc1NC(=O)CN1C(=O)NC2(CCCC2)C1=O	n	n	n	54	n	n	n	n
COc1cccc(CNC(=O)c2ccncc2)c1	n	n	n	68	n	n	n	n
COc1ccc(-c2nn(-c3ccccc3)cc2C(=O)N(C)C)cc1	n	n	n	60	n	n	n	n
O=C(NN=Cc1ccccc1OC(=O)c1ccc2c(c1)OCO2)c1ccccc1	x	x	x	x	n	x	x	x
CC(C)CSc1nc2ccccc2n1CC(=O)O	n	n	n	54.9	n	n	n	n
COCC(=O)NCCNc1nc2ccc(C)cc2cc1C	n	n	n	n	n	n	x	x
SMILES	A3G deaminase	PolyA inhibitor	APOBEC3A inh	Arr AP2 block	UCH37 inh	AHR act	Arr-AP2 CP1	GST GSH counter
COc1cc(C=NNC(=O)c2nnn(-c3nonc3N)c2C(C)C)ccc1OCc1ccccc1	x	x	x	x	n	x	x	x
C[C@@H](C(=O)Nc1ccc2c(c1)OCO2)n1c(=O)[nH]c2ccccc2c1=O	n	n	n	n	n	n	n	n
CN(C)c1ccc(C=NNC(=O)CCCCCNC(=O)c2ccccc2)cc1	x	x	x	x	n	x	x	x
Cc1ccccc1C(=O)Nc1nnc(-c2cccnc2)o1	n	n	n	60	n	n	n	n
CCCn1c(SCC(=O)Nc2ccc(Cl)cc2F)nc(O)cc1=O	n	x	n	n	n	n	x	x
Cc1nn(C)cc1C=NNC(=O)c1ccc2c(c1)OCO2	x	x	x	x	n	x	x	x
CCn1ncc(Br)c1C(=O)NC1CCCCCCC1	n	n	n	60	n	x	n	n
CCOC(=O)c1c(-c2ccc(F)cc2)csc1N=CN(C)C	x	x	x	x	n	x	x	x
CC(=NNC(=S)NCCc1ccccc1)c1ccc(O)cc1O	x	x	x	x	n	x	x	x
O=C(CC(=O)c1ccccc1)Nc1ccccc1C(F)(F)F	n	n	n	n	n	n	n	n
COc1ccc(C=NNC(=O)c2ccc(CSc3nncn3C)cc2)cc1OC	x	x	x	x	n	x	x	x
CC(C)(C)NC(=O)COC(=O)c1ccccc1OCC(=O)Nc1ccc(Br)cc1	n	x	n	103	n	n	n	n
O=C(NCc1ccccc1F)c1cc(=O)[nH]c2ccccc12	n	n	n	n	n	n	x	x
Cc1ccc2[nH]c3c(c2c1)CCC3=O	n	u	n	n	n	n	x	x
Cc1cc(C)nc(NS(=O)(=O)c2ccc(NC(=S)NC(=O)c3ccco3)cc2)n1	n	n	n	58	n	n	n	n
Cc1ccc(C(=O)OCC(=O)N2CCCC2)cc1	n	n	n	64	n	n	n	n
COc1ccc(S(=O)(=O)N2CCCCCC2)cc1C(=O)NCCc1ccccc1	n	x	n	61.4	n	n	n	n
CN(Cc1nccs1)C(=O)C1CCC(=O)N(Cc2ccccc2F)C1 (stereo unspecified)	n	n	n	n	n	n	x	x
COc1ccccc1NC(=O)c1oc2ccccc2c1NC(=O)c1cc(OC)c(OC)c(OC)c1	n	n	n	n	n	n	x	x
CC(=O)Nc1cccc(C(=O)N/N=C/c2cccnc2)c1	n	n	n	n	x	n	x	x
O=C(CNC(=O)c1ccccn1)NN=Cc1ccccc1	x	x	x	x	n	x	x	x
O=C(CN1C(=O)CS/C1=C\c1nc(-c2ccc(Cl)cc2)cs1)Nc1cccnc1Cl	n	n	n	60.8	n	n	n	n
Cc1ccc(S(=O)(=O)N(CC(=O)NN=Cc2ccco2)Cc2ccccc2)cc1	x	x	x	x	n	x	x	x
O=C(CCC(=O)N1CCN(S(=O)(=O)c2ccc(Cl)cc2)CC1)NCc1ccccc1	n	n	n	58.0	n	n	n	n
